Assay results from ChEMBL document CHEMBL4808213, “2-(Halogenated Phenyl) acetamides and propanamides as potent TRPV1 antagonists” (Bioorg Med Chem Lett, 2021).
Calls of active or inactive are those of the source. The rule behind the calls is not given here.

What was measured:
[1] = target: T1, Transient receptor potential cation channel subfamily V member 1 (Homo sapiens, UniProt Q8NER1); experiment: Agonist activity at human TRPV1 expressed in CHO cells; format: cell-based; conditions: filed as agonist
[2] = target: T1, Transient receptor potential cation channel subfamily V member 1; experiment: Antagonist activity at human TRPV1 expressed in CHO cells assessed as inhibition of capsaicin-induced TRPV1 activation by FLIPR method; format: cell-based
[3] = target: T1, Transient receptor potential cation channel subfamily V member 1; experiment: Partial agonist activity at human TRPV1 expressed in CHO cells; format: cell-based; conditions: filed as partial agonist
[4] = test system: Mus musculus; experiment: Analgesic activity in ip dosed mouse model of formalin-induced paw edema; format: functional, organism-based
In short: (§1)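 Formalin test in mice, with antagonist given by intraperitoneal injection before testing. Nociceptive behaviour was scored separately in the 1st and 2nd phases. Several doses were tested, and ED50 for each phase was derived from the dose-response.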

[5] = test system: Mus musculus; experiment: Analgesic activity in ip dosed mouse model of formalin-induced paw edema assessed as reduction in pain behaviour by measuring effective dose in 1st phase; format: functional; in short: as §1
[6] = test system: Mus musculus; experiment: Analgesic activity in ip dosed mouse model of formalin-induced paw edema assessed as reduction in pain behaviour by measuring effective dose in 2nd phase; format: functional; in short: as §1
[7] = test system: Mus musculus; experiment: Analgesic activity in mouse model of formalin-induced paw edema assessed as induction of hyperthermia at 10 mg/kg, ip; format: functional, organism-based
In short: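 Mice received 10 mg/kg intraperitoneally, and body temperature was then measured to check for hyperthermia.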

T1 sequence (Q8NER1 whole entry): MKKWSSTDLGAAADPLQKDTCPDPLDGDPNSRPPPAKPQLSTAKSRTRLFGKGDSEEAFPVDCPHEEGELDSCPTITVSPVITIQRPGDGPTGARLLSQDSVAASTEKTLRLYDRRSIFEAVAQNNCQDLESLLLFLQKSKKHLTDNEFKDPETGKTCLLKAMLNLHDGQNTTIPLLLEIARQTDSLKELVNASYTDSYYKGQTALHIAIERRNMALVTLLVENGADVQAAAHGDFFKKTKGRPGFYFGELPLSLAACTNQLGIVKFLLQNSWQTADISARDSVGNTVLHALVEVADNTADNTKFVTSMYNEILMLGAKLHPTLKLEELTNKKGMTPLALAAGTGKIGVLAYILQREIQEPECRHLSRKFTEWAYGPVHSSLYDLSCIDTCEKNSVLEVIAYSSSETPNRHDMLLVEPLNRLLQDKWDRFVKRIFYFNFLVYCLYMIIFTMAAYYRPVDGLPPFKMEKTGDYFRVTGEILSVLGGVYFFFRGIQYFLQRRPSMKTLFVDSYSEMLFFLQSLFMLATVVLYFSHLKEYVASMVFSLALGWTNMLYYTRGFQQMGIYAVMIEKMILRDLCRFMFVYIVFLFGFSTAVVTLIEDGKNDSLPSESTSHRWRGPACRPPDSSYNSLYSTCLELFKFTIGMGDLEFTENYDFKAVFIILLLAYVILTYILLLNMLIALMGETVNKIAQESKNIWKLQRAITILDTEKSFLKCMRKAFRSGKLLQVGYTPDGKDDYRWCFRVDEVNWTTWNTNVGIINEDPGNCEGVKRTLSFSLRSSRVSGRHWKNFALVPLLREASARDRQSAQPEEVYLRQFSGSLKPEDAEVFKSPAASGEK

Structure (SMILES): CC1CCN(c2nc(C(F)(F)F)ccc2CNC(=O)C(C)c2ccc(F)c(F)c2)CC1 (configuration not stated)
- Activity [1]: Active

Structure (SMILES): O=C(Cc1ccc(Cl)c(Cl)c1)NCc1cc(C(F)(F)F)nn1-c1cccc(Cl)c1
- Ki [2]: 3.8 nM

Structure (SMILES): CC(C(=O)NCc1cc(C(F)(F)F)nn1-c1cccc(Cl)c1)c1ccc(F)c(F)c1 (configuration not stated)
- Activity [3]: Active

Structure (SMILES): CC(C(=O)NCc1cc(C(C)(C)C)nn1-c1cccc(Cl)c1)c1ccccc1F (configuration not stated)
- Activity [1]: Active

Structure (SMILES): CC(C)(C)c1cc(CNC(=O)Cc2ccc(F)cc2Cl)n(-c2cccc(Cl)c2)n1
- Ki [2]: 19.9 nM

Structure (SMILES): CC1CCN(c2nc(C(F)(F)F)ccc2CNC(=O)Cc2cccc(Cl)c2)CC1
- Ki [2]: 6.1 nM

Structure (SMILES): CC(C)(C)c1cc(CNC(=O)Cc2ccc(Cl)c(Cl)c2)n(-c2cccc(Cl)c2)n1
- Activity [3]: Active

Structure (SMILES): CC(C(=O)NCc1cc(C(F)(F)F)nn1-c1cccc(Cl)c1)c1cccc(F)c1 (configuration not stated)
- Activity [3]: Active

Structure (SMILES): O=C(Cc1ccc(Cl)c(F)c1)NCc1cc(C(F)(F)F)nn1-c1cccc(Cl)c1
- Ki [2]: 20.9 nM

Structure (SMILES): CC1CCN(c2nc(C(F)(F)F)ccc2CNC(=O)C(C)c2ccc(Cl)cc2)CC1 (configuration not stated)
- Activity [3]: Active

Structure (SMILES): CC1CCN(c2nc(C(F)(F)F)ccc2CNC(=O)Cc2ccc(F)c(F)c2)CC1
- Activity [3]: Active

Structure (SMILES): CC1CCN(c2nc(C(F)(F)F)ccc2CNC(=O)C(C)c2ccc(F)cc2)CC1 (configuration not stated)
- Activity [1]: Active

Structure (SMILES): CC1CCN(c2nc(C(F)(F)F)ccc2CNC(=O)Cc2ccc(F)cc2)CC1
- Activity [1]: Active

Structure (SMILES): CC(C(=O)NCc1cc(C(F)(F)F)nn1-c1cccc(Cl)c1)c1cccc(Cl)c1 (configuration not stated)
- Activity [3]: Active

Structure (SMILES): CC1CCN(c2nc(C(F)(F)F)ccc2CNC(=O)Cc2cccc(Cl)c2Cl)CC1
- Ki [2]: 4.9 nM

Structure (SMILES): CC(C)(C)c1cc(CNC(=O)Cc2cccc(F)c2)n(-c2cccc(Cl)c2)n1
- Activity [1]: Active

Structure (SMILES): CC(C(=O)NCc1cc(C(C)(C)C)nn1-c1cccc(Cl)c1)c1ccc(Cl)cc1Cl (configuration not stated)
- Activity [1]: Active

Structure (SMILES): CC(C)(C)c1cc(CNC(=O)Cc2ccccc2F)n(-c2cccc(Cl)c2)n1
- Activity [3]: Active

Structure (SMILES): O=C(Cc1ccc(F)cc1Cl)NCc1cc(C(F)(F)F)nn1-c1cccc(Cl)c1
- Ki [2]: 38.8 nM

Structure (SMILES): CC(C)(C)c1cc(CNC(=O)Cc2cc(F)ccc2F)n(-c2cccc(Cl)c2)n1
- Activity [3]: Active

Structure (SMILES): CC(C(=O)NCc1cc(C(F)(F)F)nn1-c1cccc(Cl)c1)c1ccc(F)cc1 (configuration not stated)
- Activity [3]: Active

Structure (SMILES): CC(C)(C)c1cc(CNC(=O)Cc2ccc(Cl)c(F)c2)n(-c2cccc(Cl)c2)n1
- Activity [3]: Active

Structure (SMILES): CC(C)(C)c1cc(CNC(=O)Cc2ccc(F)cc2)n(-c2cccc(Cl)c2)n1
- Activity [1]: Active

Structure (SMILES): CC(C)(C)c1cc(CNC(=O)Cc2ccc(F)c(Cl)c2)n(-c2cccc(Cl)c2)n1
- Activity [1]: Active

Structure (SMILES): CC(C)(C)c1cc(CNC(=O)Cc2ccc(F)cc2F)n(-c2cccc(Cl)c2)n1
- Activity [3]: Active

Structure (SMILES): CC(C)(C)c1cc(CNC(=O)Cc2cc(F)cc(F)c2)n(-c2cccc(Cl)c2)n1
- Activity [3]: Active

Structure (SMILES): C[C@H](C(=O)NCc1cc(C(C)(C)C)nn1-c1cccc(Cl)c1)c1ccc(NS(C)(=O)=O)c(F)c1
- Ki [2]: 0.3 nM

Structure (SMILES): O=C(Cc1ccc(F)c(F)c1)NCc1cc(C(F)(F)F)nn1-c1cccc(Cl)c1
- Activity [3]: Active

Structure (SMILES): CC(C)(C)c1cc(CNC(=O)Cc2ccc(F)c(F)c2)n(-c2cccc(Cl)c2)n1
- Activity [1]: Active

Structure (SMILES): CC(C(=O)NCc1cc(C(C)(C)C)nn1-c1cccc(Cl)c1)c1cccc(Cl)c1 (configuration not stated)
- Activity [1]: Active

Structure (SMILES): CC1CCN(c2nc(C(F)(F)F)ccc2CNC(=O)Cc2c(F)cccc2Cl)CC1
- Ki [2]: 2.6 nM
- Activity [4]: inactive

Structure (SMILES): CC1CCN(c2nc(C(F)(F)F)ccc2CNC(=O)C(C)c2cccc(F)c2)CC1 (configuration not stated)
- Activity [1]: Active

Structure (SMILES): CC1CCN(c2nc(C(F)(F)F)ccc2CNC(=O)C(C)c2ccc(Cl)c(Cl)c2)CC1 (configuration not stated)
- Activity [3]: Active

Structure (SMILES): O=C(Cc1cccc(F)c1F)NCc1cc(C(F)(F)F)nn1-c1cccc(Cl)c1
- Ki [2]: 11.5 nM

Structure (SMILES): CC(C(=O)NCc1cc(C(C)(C)C)nn1-c1cccc(Cl)c1)c1ccc(Cl)cc1 (configuration not stated)
- Activity [1]: Active

Structure (SMILES): CC(C)(C)c1cc(CNC(=O)Cc2cccc(Cl)c2)n(-c2cccc(Cl)c2)n1
- Activity [1]: Active

Structure (SMILES): CC(C(=O)NCc1cc(C(C)(C)C)nn1-c1cccc(Cl)c1)c1cccc(Cl)c1Cl (configuration not stated)
- Activity [3]: Active

Structure (SMILES): CC(C(=O)NCc1cc(C(C)(C)C)nn1-c1cccc(Cl)c1)c1cccc(F)c1 (configuration not stated)
- Activity [1]: Active

Structure (SMILES): CC1CCN(c2nc(C(F)(F)F)ccc2CNC(=O)Cc2ccc(F)cc2F)CC1
- Activity [1]: Active

Structure (SMILES): CC(C)(C)c1cc(CNC(=O)Cc2ccc(Cl)cc2Cl)n(-c2cccc(Cl)c2)n1
- Ki [2]: 16.7 nM

Structure (SMILES): CC(C(=O)NCc1cc(C(C)(C)C)nn1-c1cccc(Cl)c1)c1c(F)cccc1F (configuration not stated)
- Activity [3]: Active

Structure (SMILES): CC1CCN(c2nc(C(F)(F)F)ccc2CNC(=O)[C@@H](C)c2ccc(NS(C)(=O)=O)c(F)c2)CC1 (racemic)
- Ki [2]: 0.3 nM

Structure (SMILES): CC(C(=O)NCc1cc(C(F)(F)F)nn1-c1cccc(Cl)c1)c1ccc(Cl)cc1 (configuration not stated)
- Activity [3]: Active

Structure (SMILES): CC1CCN(c2nc(C(F)(F)F)ccc2CNC(=O)C(C)c2ccc(F)cc2Cl)CC1 (configuration not stated)
- Activity [1]: Active

Structure (SMILES): O=C(Cc1ccc(Cl)cc1)NCc1cc(C(F)(F)F)nn1-c1cccc(Cl)c1
- Ki [2]: 6.3 nM

Structure (SMILES): CC1CCN(c2nc(C(F)(F)F)ccc2CNC(=O)Cc2ccc(Cl)cc2Cl)CC1
- Ki [2]: 46 nM

Structure (SMILES): CC(C(=O)NCc1cc(C(F)(F)F)nn1-c1cccc(Cl)c1)c1ccc(F)cc1F (configuration not stated)
- Activity [3]: Active

Structure (SMILES): CC(C(=O)NCc1cc(C(F)(F)F)nn1-c1cccc(Cl)c1)c1cc(F)cc(F)c1 (configuration not stated)
- Activity [3]: Active

Structure (SMILES): CC(C(=O)NCc1cc(C(C)(C)C)nn1-c1cccc(Cl)c1)c1cc(F)ccc1F (configuration not stated)
- Activity [3]: Active

Structure (SMILES): CC(C(=O)NCc1cc(C(C)(C)C)nn1-c1cccc(Cl)c1)c1ccc(Cl)c(Cl)c1 (configuration not stated)
- Activity [1]: Active

Structure (SMILES): CC1CCN(c2nc(C(F)(F)F)ccc2CNC(=O)Cc2ccc(Cl)c(F)c2)CC1
- Activity [3]: Active

Structure (SMILES): O=C(Cc1cc(F)ccc1F)NCc1cc(C(F)(F)F)nn1-c1cccc(Cl)c1
- Ki [2]: 58.9 nM

Structure (SMILES): CC(C(=O)NCc1cc(C(C)(C)C)nn1-c1cccc(Cl)c1)c1ccc(F)c(Cl)c1 (configuration not stated)
- Activity [1]: Active

Structure (SMILES): CC(C(=O)NCc1cc(C(C)(C)C)nn1-c1cccc(Cl)c1)c1cc(F)cc(F)c1 (configuration not stated)
- Activity [1]: Active

Structure (SMILES): CC(C)(C)c1cc(CNC(=O)Cc2cccc(F)c2F)n(-c2cccc(Cl)c2)n1
- Ki [2]: 6.9 nM
- ED50 [5]: 50.5 mg/kg
- ED50 [6]: 29.5 mg/kg
- Activity [7]: inactive

Structure (SMILES): CC(C(=O)NCc1cc(C(C)(C)C)nn1-c1cccc(Cl)c1)c1ccccc1Cl (configuration not stated)
- Activity [3]: Active

Structure (SMILES): O=C(Cc1cccc(Cl)c1Cl)NCc1cc(C(F)(F)F)nn1-c1cccc(Cl)c1
- Ki [2]: 22.6 nM

Structure (SMILES): CC(C)(C)c1cc(CNC(=O)Cc2c(F)cccc2Cl)n(-c2cccc(Cl)c2)n1
- Ki [2]: 19 nM

Structure (SMILES): O=C(Cc1ccc(F)cc1F)NCc1cc(C(F)(F)F)nn1-c1cccc(Cl)c1
- Ki [2]: 43.3 nM

Structure (SMILES): CC(C(=O)NCc1cc(C(C)(C)C)nn1-c1cccc(Cl)c1)c1ccc(F)cc1F (configuration not stated)
- Activity [1]: Active

Structure (SMILES): CC(C)(C)c1cc(CNC(=O)Cc2ccc(Cl)cc2)n(-c2cccc(Cl)c2)n1
- Activity [1]: Active

Structure (SMILES): CC(C(=O)NCc1cc(C(C)(C)C)nn1-c1cccc(Cl)c1)c1cccc(F)c1F (configuration not stated)
- Activity [3]: Active

Structure (SMILES): CC(C(=O)NCc1cc(C(C)(C)C)nn1-c1cccc(Cl)c1)c1ccc(F)c(F)c1 (configuration not stated)
- Activity [1]: Active

Structure (SMILES): CC1CCN(c2nc(C(F)(F)F)ccc2CNC(=O)Cc2ccc(F)c(C(F)(F)F)c2)CC1
- Ki [2]: 9.8 nM

Structure (SMILES): CC1CCN(c2nc(C(F)(F)F)ccc2CNC(=O)C(C)c2ccc(F)cc2F)CC1 (configuration not stated)
- Activity [3]: Active

Structure (SMILES): O=C(Cc1cc(F)cc(F)c1)NCc1cc(C(F)(F)F)nn1-c1cccc(Cl)c1
- Ki [2]: 13.7 nM

Structure (SMILES): CC(C(=O)NCc1cc(C(C)(C)C)nn1-c1cccc(Cl)c1)c1ccc(F)cc1 (configuration not stated)
- Activity [1]: Active

Structure (SMILES): CC1CCN(c2nc(C(F)(F)F)ccc2CNC(=O)Cc2c(Cl)cccc2Cl)CC1
- Ki [2]: 39.7 nM

Structure (SMILES): CC1CCN(c2nc(C(F)(F)F)ccc2CNC(=O)Cc2ccc(Cl)cc2)CC1
- Activity [1]: Active

Structure (SMILES): CC1CCN(c2nc(C(F)(F)F)ccc2CNC(=O)C(C)c2ccc(Cl)c(F)c2)CC1 (configuration not stated)
- Activity [3]: Active

Structure (SMILES): CC(C(=O)NCc1cc(C(C)(C)C)nn1-c1cccc(Cl)c1)c1ccc(Cl)c(F)c1 (configuration not stated)
- Activity [1]: Active

Structure (SMILES): CC1CCN(c2nc(C(F)(F)F)ccc2CNC(=O)Cc2ccc(F)cc2Cl)CC1
- Ki [2]: 14.2 nM

Structure (SMILES): O=C(Cc1ccc(F)cc1)NCc1cc(C(F)(F)F)nn1-c1cccc(Cl)c1
- Activity [3]: Active
